Source: ChEMBL document CHEMBL4371031, “In Vitro Antiviral Activity of New Oxazoline Derivatives as Potent Poliovirus Inhibitors” (J Med Chem, 2019)

How the values were obtained:
Format in all cases: functional, organism-based
Conditions in all cases: Enterovirus C
Poliovirus 1 = test: Antiviral activity against Poliovirus Sabin 1 infected in human HeLa cells assessed as reduction in virus-induced cytopathic effect after 72 hrs by crystal violet staining-based assay
Method in brief: (§1)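 HeLa cells grown in MEM-10% FBS, seeded at 2x10^5 cells/mL in MEM-2% FBS and preincubated 24 h at 37°C, 5% CO2. Compound and virus were cross-titrated […] compound in 0.5 log10 steps (7-point curves), with duplicate wells and three replicate tests per virus. After 72 h at 37°C, cells were crystal violet stained and read at 590 nm. EC50 came from a four-parameter fit; if all virus dilutions gave >80% monolayer destruction, the value was […].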

Poliovirus 3 = test: Antiviral activity against Poliovirus Sabin 3 infected in human HeLa cells assessed as reduction in virus-induced cytopathic effect after 72 hrs by crystal violet staining-based assay
Method in brief: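 HeLa cells grown in MEM-10% FBS, seeded at 2x10^5 cells/mL in MEM-2% FBS and held 24 h at 37°C, 5% CO2. Compound and virus were cross-titrated together on the cells starting at 10 µM compound, in 0.5 log10 steps, duplicate wells, three replicate tests per virus. Incubated 72 h at 37°C, stained with crystal violet, A590 read. EC50 from four-parameter fit.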

Poliovirus 2 = test: Antiviral activity against Poliovirus Sabin 2 infected in human HeLa cells assessed as reduction in virus-induced cytopathic effect after 72 hrs by crystal violet staining-based assay; method in brief: as §1

Cc1ccc(C(=O)CCCC#Cc2ccc(C3=NCCO3)cc2)s1
EC50 (Poliovirus 1): > 10 µM
EC50 (Poliovirus 3): 9.16 µM
EC50 (Poliovirus 2): 9.09 µM

CCOC(=O)c1ccc(OCCC2CCN(c3ccc(C)nn3)CC2)cc1 [PIRODAVIR]
EC50 (Poliovirus 1): 0.0045 µM
EC50 (Poliovirus 3): 0.008 µM
EC50 (Poliovirus 2): 0.005 µM

Cc1ccc(C(=O)CCCC[S+]([O-])c2ccc(C3=NCCO3)cc2)s1 (racemic)
EC50 (Poliovirus 1): > 10 µM
EC50 (Poliovirus 3): > 10 µM
EC50 (Poliovirus 2): > 10 µM

COc1ccc(OCc2ccc(COc3c(Cl)cccc3Cl)cc2)c(Cl)c1
EC50 (Poliovirus 1): 0.017 µM
EC50 (Poliovirus 3): 0.02 µM
EC50 (Poliovirus 2): 0.016 µM

Cc1ccc(C(=O)CCCCOc2ccc(C3=N[C@H](C)CO3)cc2)s1
EC50 (Poliovirus 1): > 100 µM
EC50 (Poliovirus 3): 1.32 µM
EC50 (Poliovirus 2): 0.417 µM

Cc1ccc(C(=O)CCCCSc2ccc(C3=N[C@H](C)CO3)cc2)s1
EC50 (Poliovirus 1): 0.169 µM
EC50 (Poliovirus 3): 0.53 µM
EC50 (Poliovirus 2): 0.302 µM

Cc1ccc(C(=O)c2cccc(CSc3ccc(C4=NCCO4)cc3)c2)s1
EC50 (Poliovirus 1): > 10 µM
EC50 (Poliovirus 3): > 10 µM
EC50 (Poliovirus 2): > 10 µM

C#CC[C@@H](C(=O)N[C@H](/C=C/C(=O)OCC)C[C@@H]1CCNC1=O)n1cccc(NC(=O)c2cc(C)on2)c1=O [IMOCITRELVIR]
EC50 (Poliovirus 1): 0.173 µM
EC50 (Poliovirus 3): 0.137 µM
EC50 (Poliovirus 2): 0.305 µM

Cc1ccc(C(=O)CCCCCc2ccc(C3=NCCO3)cc2)s1
EC50 (Poliovirus 1): > 10 µM
EC50 (Poliovirus 3): 9.07 µM
EC50 (Poliovirus 2): 9.27 µM

N#Cc1ccc(NC(=O)c2cc3n(n2)C(C(F)(F)F)CC(c2cccs2)N3)cc1 (stereo unspecified)
EC50 (Poliovirus 1): 0.01 µM
EC50 (Poliovirus 3): 0.218 µM
EC50 (Poliovirus 2): 0.026 µM

Cc1ccc(C(=O)c2cccc(COc3ccc(C4=NCCO4)cc3)c2)s1
EC50 (Poliovirus 1): > 10 µM
EC50 (Poliovirus 3): > 10 µM
EC50 (Poliovirus 2): > 10 µM

Cc1ccc(C(=O)CCCCS(=O)(=O)c2ccc(C3=NCCO3)cc2)s1
EC50 (Poliovirus 1): > 10 µM
EC50 (Poliovirus 3): > 10 µM
EC50 (Poliovirus 2): > 10 µM
